Published values of several laboratories.
Read-out: cell growth or viability

SMILES	cell line	test	setting	IC50
O=C(Nc1ccc(Cl)cc1)Nc1cccc(-c2cn(Cc3cccc(Br)c3)nn2)c1	Huh-7	CCK-8	72 h	32.3 µM
COc1cccc2c1C(=O)c1c(O)c3c(c(O)c1C2=O)C[C@@](O)(C(=O)CO)C[C@@H]3O[C@H]1C[C@H](N)[C@H](O)[C@H](C)O1	Huh-7	ATP luminescence	72 h	0.6 µM
O=[N+]([O-])c1cc(Br)c(O)c(C=NNc2ccccc2)c1	HEK-293T	MTT	24 h	23 µM
C=CCn1c(=O)c2cnc(Nc3ccc(N4CCN(C)CC4)cc3)nc2n1-c1ccc2c(n1)[C@@](O)(CC)CC2	KURAMOCHI	ATP luminescence	72 h	1.52 µM
O=[N+]([O-])c1ccc(O)c(C=NNc2ccc(C(F)(F)F)cc2)c1	HEK-293T	MTT	24 h	17 µM
COc1ccc(NC(=O)Nc2cccc(-c3cn(Cc4cccc(Cl)c4)nn3)c2)cc1	Huh-7	CCK-8	72 h	13.5 µM
CN1CCN(c2ccc(Nc3c4ccccc4nc4ccccc34)cc2)CC1	THLE3	imaging	72 h	8.63 µM
O=[N+]([O-])c1cc(I)c(O)c(C=NNc2ccccc2)c1	HEK-293T	MTT	24 h	17 µM
Cc1nnc(-c2nn(Cc3ccc(Cl)cc3Cl)c3ccccc23)o1	HepG2	–	48 h	41.5 µM
COc1cccc2c1C(=O)c1c(O)c3c(c(O)c1C2=O)C[C@@](O)(C(=O)CO)C[C@@H]3O[C@H]1C[C@H](N)[C@H](O)[C@H](C)O1	HepG2	MTT	–	0.46 µM
COC(=O)c1ccc2c(c1)NC(=O)/C2=C(\Nc1ccc(N(C)C(=O)CN2CCN(C)CC2)cc1)c1ccccc1	HEK-293T	MTT	24 h	0.8 µM
O=c1[nH]cc(F)c(=O)[nH]1	Huh-7	CCK-8	72 h	17.2 µM
COc1cccc2c1C(=O)c1c(O)c3c(c(O)c1C2=O)C[C@@](O)(C(=O)CO)C[C@@H]3O[C@H]1C[C@H](N)[C@H](O)[C@H](C)O1	HEK-293T	MTT	24 h	1.39 µM
COc1ccc(NC(=O)Nc2ccc(-c3cn(Cc4ccc(Br)cc4)nn3)cc2)cc1	Huh-7	CCK-8	72 h	> 50 µM
O=C(Nc1cccc(-c2cn(Cc3ccc(Cl)cc3)nn2)c1)Nc1ccccc1Br	Huh-7	CCK-8	72 h	13.5 µM
COc1cccc2c1C(=O)c1c(O)c3c(c(O)c1C2=O)C[C@@](O)(C(=O)CO)C[C@@H]3O[C@H]1C[C@H](N)[C@H](O)[C@H](C)O1	Ramos	–	96 h	0.0117 µM
COc1ccc(NC(=O)NCc2cn(Cc3ccc(Br)cc3)nn2)cc1	Huh-7	CCK-8	72 h	> 50 µM
